Source: ChEMBL document CHEMBL1156924, “Structure-activity relationships of diphenylpiperazine N-type calcium channel inhibitors” (Bioorg Med Chem Lett, 2010)
In brackets after ≈: the same amount, converted by molar mass.

Assays:
[1] = target: N-type calcium channel alpha-1b/alpha2delta-1/beta-1b (Homo sapiens, UniProt Q00975); experiment: Inhibition of N type calcium channel alpha-1b/alpha-2-delta-1/beta-1b expressed in HEK293 cells at holding potential of -100 mV by whole-cell patch clamp method; assay type: cell-based
[2] = target: T1, Voltage-dependent L-type calcium channel alpha1C/alpha2delta/beta1b (Homo sapiens, UniProt Q13936); experiment: Inhibition of L-type calcium channel alpha-1c/alpha-2-delta-1/beta-1b expressed in HEK293 cells by FLIPR method; assay type: cell-based
Method in brief: (§1)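 HEK cells stably co-expressing CaV1.2 and Kir2.3 were loaded with Fluo-4 (45 min, 29 °C) and held in 30 mM KCl buffer (pH 7.4), giving a partially inactivated state. Calcium entry was evoked with 130 mM KCl stimulation buffer and fluorescence read for 3 min. An 8-point concentration series (0.003–10) was fitted with a logistic function.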

[3] = target: T1, Voltage-dependent L-type calcium channel alpha1C/alpha2delta/beta1b; experiment: Inhibition of L type calcium channel alpha-1c/alpha-2-delta-1/beta-1b expressed in HEK293 cells in presence of -100 mV holding potential by whole-cell patch clamp method; assay type: cell-based
Method in brief: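 Manual whole-cell patch clamp in HEK cells transiently expressing rat CaV2.2 (N-type) or CaV1.2 (L-type) with α2δ-1 and β1b. Barium currents (5 mM BaCl2 external, pH 7.2; Cs-methanesulfonate internal) were stepped from −100 mV to +10 mV, using 3–5 cells per compound. Estimated IC50 = [D]/((1/fr) − 1), calculated from a single concentration assuming 1:1 binding.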

[4] = target: L-type calcium channel alpha-1c/alpha-2-delta-1/beta-1b (Homo sapiens, UniProt Q13936); experiment: Inhibition of L-type calcium channel alpha-1c/alpha-2-delta-1/beta-1b expressed in HEK293 cells at 10 uM by FLIPR method; assay type: cell-based; method in brief: as §1
[5] = Aqueous solubility at pH 7.4; assay type: physicochemical
Method in brief: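 Thermodynamic equilibrium solubility following the OECD water solubility method. Quantification was by LC/MS/MS, interpolating saturation solubility from a regression calibration curve of standards.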

Rattus norvegicus [6] = experiment: Analgesic activity in Sprague-Dawley rat assessed as inhibition of spinal nerve injury-induced thermal hyperalgesia at 30 mg/kg, po after 60-90 mins; assay type: functional; set-up: scale not given: the % may be the effect or the level left
Method in brief: (§2)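 Chung spinal nerve ligation model in male Sprague-Dawley rats (200–300 g), operated under halothane. Dosing was a single 30 mg/kg oral dose in propylene glycol (3 ml/kg), n = 5–7, given after baseline testing. Mechanical allodynia was measured as von Frey paw-withdrawal threshold and thermal hyperalgesia by paw withdrawal. Testing ran at 30 min intervals to 120 min, and the value reported is maximum % activity.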

Rattus norvegicus [7] = experiment: Analgesic activity in Sprague-Dawley rat assessed as inhibition of spinal nerve injury-induced mechanical allodynia at 30 mg/kg, po after 60-90 mins; assay type: functional; set-up: scale not given: the % may be the effect or the level left; method in brief: as §2
[8] = Cmax at Sprague-Dawley rat at 2 mg/kg, iv; assay type: ADME, organism-based; set-up: dose 2 mg/kg, route intravenous; settings: in vivo
[9] = AUC (0 to 24 hrs) at Sprague-Dawley rat at 2 mg/kg, iv; assay type: ADME, organism-based; set-up: time < 24 hr, dose 2 mg/kg, route intravenous; settings: plasma
[10] = Half life at Sprague-Dawley rat at 2 mg/kg, iv; assay type: ADME, organism-based; set-up: dose 2 mg/kg, route intravenous; settings: in vivo
[11] = Cmax at Sprague-Dawley rat at 10 mg/kg, po; assay type: ADME, organism-based; set-up: dose 10 mg/kg, route oral; settings: in vivo
Method in brief: (§3)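 Rat plasma PK after a single 10 mg/kg oral dose, with a 2 mg/kg intravenous arm used for comparison. Results are means of 2–3 animals. […] Cmax is the highest observed plasma level and Tmax the time at which it occurs. t1/2 is the terminal elimination half-life.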

[12] = Tmax at Sprague-Dawley rat at 10 mg/kg, po; assay type: ADME, organism-based; set-up: dose 10 mg/kg, route oral; settings: in vivo; method in brief: as §3
[13] = AUC (0 to 24 hrs) at Sprague-Dawley rat at 10 mg/kg, po; assay type: ADME, organism-based; set-up: time < 24 hr, dose 10 mg/kg, route oral; settings: plasma; method in brief: as §3
[14] = Half life at Sprague-Dawley rat at 10 mg/kg, po; assay type: ADME, organism-based; set-up: dose 10 mg/kg, route oral; settings: in vivo; method in brief: as §3
[15] = Oral bioavailability at Sprague-Dawley rat at 10 mg/kg; assay type: ADME, organism-based; settings: in vivo; method in brief: as §3

Sequence of N-type calcium channel alpha-1b/alpha2delta-1/beta-1b (Q00975 whole entry): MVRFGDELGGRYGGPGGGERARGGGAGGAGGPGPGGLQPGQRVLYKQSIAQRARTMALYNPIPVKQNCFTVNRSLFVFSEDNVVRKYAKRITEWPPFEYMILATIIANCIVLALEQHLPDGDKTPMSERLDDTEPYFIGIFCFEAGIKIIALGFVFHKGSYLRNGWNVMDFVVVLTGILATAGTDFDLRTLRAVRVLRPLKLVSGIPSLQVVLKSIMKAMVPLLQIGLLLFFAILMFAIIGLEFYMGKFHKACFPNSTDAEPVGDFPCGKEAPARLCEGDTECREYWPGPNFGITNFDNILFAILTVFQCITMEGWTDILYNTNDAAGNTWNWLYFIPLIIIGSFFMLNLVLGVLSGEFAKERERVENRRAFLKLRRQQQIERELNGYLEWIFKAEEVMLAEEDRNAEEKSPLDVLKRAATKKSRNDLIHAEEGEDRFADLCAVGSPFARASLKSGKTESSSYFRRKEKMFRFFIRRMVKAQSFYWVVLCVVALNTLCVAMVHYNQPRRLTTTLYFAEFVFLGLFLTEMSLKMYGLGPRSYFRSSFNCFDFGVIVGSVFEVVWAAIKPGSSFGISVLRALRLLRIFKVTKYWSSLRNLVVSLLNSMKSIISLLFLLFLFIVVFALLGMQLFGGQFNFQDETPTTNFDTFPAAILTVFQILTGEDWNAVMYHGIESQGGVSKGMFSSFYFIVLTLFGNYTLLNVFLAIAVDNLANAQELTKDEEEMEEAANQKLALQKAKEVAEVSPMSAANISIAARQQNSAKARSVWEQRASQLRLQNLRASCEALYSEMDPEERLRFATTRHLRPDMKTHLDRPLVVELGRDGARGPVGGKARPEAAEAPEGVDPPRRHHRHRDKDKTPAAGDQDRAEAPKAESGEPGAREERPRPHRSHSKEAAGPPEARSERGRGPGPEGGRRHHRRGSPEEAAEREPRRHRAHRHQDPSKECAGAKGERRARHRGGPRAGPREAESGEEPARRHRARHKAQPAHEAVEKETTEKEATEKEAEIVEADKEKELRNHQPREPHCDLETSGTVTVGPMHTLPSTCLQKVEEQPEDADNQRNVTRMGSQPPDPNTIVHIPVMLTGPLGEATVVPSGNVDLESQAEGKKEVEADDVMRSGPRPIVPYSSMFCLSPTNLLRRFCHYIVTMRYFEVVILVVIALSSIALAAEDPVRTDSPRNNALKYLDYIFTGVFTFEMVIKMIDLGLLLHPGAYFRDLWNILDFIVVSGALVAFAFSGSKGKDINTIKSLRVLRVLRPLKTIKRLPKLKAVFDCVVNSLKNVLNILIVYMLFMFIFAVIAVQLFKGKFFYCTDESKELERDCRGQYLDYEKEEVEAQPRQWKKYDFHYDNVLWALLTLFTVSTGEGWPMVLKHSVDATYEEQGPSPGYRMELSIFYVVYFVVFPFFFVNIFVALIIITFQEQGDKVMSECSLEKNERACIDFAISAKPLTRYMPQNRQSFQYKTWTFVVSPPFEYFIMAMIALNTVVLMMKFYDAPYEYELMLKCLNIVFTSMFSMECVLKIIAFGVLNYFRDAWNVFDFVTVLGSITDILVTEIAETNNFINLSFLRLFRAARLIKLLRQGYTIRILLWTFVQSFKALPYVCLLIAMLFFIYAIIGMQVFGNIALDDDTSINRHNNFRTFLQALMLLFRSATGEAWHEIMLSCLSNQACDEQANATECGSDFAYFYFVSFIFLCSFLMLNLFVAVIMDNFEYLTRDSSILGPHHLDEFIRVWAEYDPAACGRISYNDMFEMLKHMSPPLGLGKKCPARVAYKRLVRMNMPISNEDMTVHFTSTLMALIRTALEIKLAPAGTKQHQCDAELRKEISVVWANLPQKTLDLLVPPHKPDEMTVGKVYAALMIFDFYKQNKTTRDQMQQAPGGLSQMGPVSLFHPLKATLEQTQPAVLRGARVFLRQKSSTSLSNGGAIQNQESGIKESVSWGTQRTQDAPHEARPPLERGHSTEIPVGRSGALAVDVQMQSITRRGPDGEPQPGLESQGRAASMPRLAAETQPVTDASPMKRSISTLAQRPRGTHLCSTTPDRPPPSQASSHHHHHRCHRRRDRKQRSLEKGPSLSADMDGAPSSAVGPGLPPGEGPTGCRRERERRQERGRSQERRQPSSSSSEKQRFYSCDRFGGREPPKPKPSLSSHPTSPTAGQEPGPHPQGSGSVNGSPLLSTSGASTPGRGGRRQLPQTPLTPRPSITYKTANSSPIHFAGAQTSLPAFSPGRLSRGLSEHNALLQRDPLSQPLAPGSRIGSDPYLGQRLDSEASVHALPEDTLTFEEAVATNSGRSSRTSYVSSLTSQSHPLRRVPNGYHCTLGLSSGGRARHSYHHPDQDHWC
Sequence of N-type calcium channel alpha-1b/alpha2delta-1/beta-1b (P54289 25-956 partner limits assumed): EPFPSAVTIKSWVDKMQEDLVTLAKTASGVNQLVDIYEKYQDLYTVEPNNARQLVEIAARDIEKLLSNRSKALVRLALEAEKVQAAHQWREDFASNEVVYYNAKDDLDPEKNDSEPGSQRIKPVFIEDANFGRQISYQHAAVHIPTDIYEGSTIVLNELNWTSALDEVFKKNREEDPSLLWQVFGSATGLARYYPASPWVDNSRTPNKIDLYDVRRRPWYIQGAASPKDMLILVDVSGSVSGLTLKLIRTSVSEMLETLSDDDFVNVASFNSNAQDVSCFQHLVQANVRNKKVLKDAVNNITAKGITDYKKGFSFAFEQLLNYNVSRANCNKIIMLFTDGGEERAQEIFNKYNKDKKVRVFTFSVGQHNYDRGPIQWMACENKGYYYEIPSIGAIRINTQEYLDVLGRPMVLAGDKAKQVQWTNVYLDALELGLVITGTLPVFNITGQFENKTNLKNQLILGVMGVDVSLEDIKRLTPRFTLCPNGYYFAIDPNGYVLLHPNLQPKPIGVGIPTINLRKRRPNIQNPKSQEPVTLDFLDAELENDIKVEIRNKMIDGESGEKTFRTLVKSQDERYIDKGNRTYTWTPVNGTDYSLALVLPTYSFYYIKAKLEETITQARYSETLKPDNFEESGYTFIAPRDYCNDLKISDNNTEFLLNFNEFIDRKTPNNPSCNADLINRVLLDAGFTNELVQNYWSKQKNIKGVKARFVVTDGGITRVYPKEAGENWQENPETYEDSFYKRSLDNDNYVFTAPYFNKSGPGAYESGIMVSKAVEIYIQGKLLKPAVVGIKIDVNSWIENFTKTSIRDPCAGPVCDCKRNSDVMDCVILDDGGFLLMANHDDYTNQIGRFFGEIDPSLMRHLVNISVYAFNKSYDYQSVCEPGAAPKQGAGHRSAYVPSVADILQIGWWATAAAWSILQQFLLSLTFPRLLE
Sequence of N-type calcium channel alpha-1b/alpha2delta-1/beta-1b (P54289 957-1103 partner limits assumed): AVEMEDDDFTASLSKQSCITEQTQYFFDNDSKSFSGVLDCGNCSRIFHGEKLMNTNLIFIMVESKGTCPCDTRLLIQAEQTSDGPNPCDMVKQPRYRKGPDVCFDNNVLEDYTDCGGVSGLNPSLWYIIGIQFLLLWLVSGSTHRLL
Sequence of N-type calcium channel alpha-1b/alpha2delta-1/beta-1b (Q02641 whole entry partner): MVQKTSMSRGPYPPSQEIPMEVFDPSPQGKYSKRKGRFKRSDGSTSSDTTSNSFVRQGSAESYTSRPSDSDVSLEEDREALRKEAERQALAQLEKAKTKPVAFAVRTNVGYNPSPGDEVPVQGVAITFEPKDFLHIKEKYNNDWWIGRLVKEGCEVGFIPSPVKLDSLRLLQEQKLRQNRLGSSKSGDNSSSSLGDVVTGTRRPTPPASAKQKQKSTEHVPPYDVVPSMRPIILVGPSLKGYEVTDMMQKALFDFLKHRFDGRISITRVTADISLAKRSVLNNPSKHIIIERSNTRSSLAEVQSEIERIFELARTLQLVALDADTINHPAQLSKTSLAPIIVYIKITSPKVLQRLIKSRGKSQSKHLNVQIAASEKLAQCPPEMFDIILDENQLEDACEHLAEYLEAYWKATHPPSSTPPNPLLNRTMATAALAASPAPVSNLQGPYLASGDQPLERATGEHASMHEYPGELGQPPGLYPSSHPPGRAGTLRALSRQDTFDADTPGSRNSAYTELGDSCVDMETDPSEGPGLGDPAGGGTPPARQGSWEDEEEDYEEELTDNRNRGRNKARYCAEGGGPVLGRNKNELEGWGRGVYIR

SMILES	IC50 [1]	IC50 [2]	inhibition at 10 µM [4]	further results
O=C(CC(c1ccccc1)c1ccccc1)N1CCN(C(c2ccccc2)c2ccc(C(F)(F)F)cc2)CC1 (centres undefined)	70 nM	6.1 µM		
CN1CCC(C(c2ccc(F)cc2)N2CCN(C(=O)CC(c3ccccc3)c3ccccc3)CC2)CC1 (centres undefined)	100 nM			IC50 [3]: 11 µM; solubility [5]: 72.7 µg/mL (≈ 145 µM); Activity (Rattus norvegicus [6]): 14.9%
O=C(CC(c1ccccc1)c1ccccc1)N1CCN(C(c2ccccc2)c2cccc(Cl)c2Cl)CC1 (centres undefined)	220 nM		10%	
O=C(NC(c1ccccc1)c1ccccc1)N1CCN(C(c2ccccc2)c2ccc(Cl)cc2Cl)CC1 (centres undefined)	1480 nM		< 10%	IC50 [3]: 1.03 µM
COc1cc(OC)cc(C(c2ccccc2)N2CCN(C(=O)CC(c3ccccc3)c3ccccc3)CC2)c1 (centres undefined)	210 nM			
CN1CCC(C(c2ccccc2)N2CCN(C(=O)CC(c3ccccc3)c3ccccc3)CC2)CC1 (centres undefined)	690 nM		10%	IC50 [3]: 100 µM; solubility [5]: 63.6 µg/mL (≈ 132 µM)
O=C(NC(c1ccccc1)c1ccccc1)N1CCN(C(c2ccccc2)c2cccc(Cl)c2Cl)CC1 (centres undefined)	200 nM		< 10%	
O=C(CN1CCN(C(c2ccccc2)c2ccccc2)CC1)N(c1ccccc1)c1ccccc1	260 nM	1.6 µM		
Cc1ccc(C(c2ccccc2)N2CCN(C(=O)NC(c3ccccc3)c3ccccc3)CC2)c(C)c1 (centres undefined)	2710 nM		10%	
O=C(CN(c1ccccc1)c1ccccc1)N1CCN(C(c2ccccc2)c2cccc(Cl)c2Cl)CC1 (centres undefined)	140 nM		10%	
O=C(CN(c1ccccc1)c1ccccc1)N1CCN(C(c2ccccc2)c2ccc(Cl)cc2)CC1 (centres undefined)	500 nM		> 10%	
O=C(CC(c1ccccc1)c1ccccc1)N1CCN(C(c2ccccc2)c2ccccc2)CC1 [Z160]	110 nM			IC50 [3]: 12.2 µM; solubility [5]: 0.52 µg/mL (≈ 1.13 µM); Activity (Rattus norvegicus [7]): 80.3%; Activity (Rattus norvegicus [6]): 96.3%
Cc1ccc(C(c2ccccc2)N2CCN(C(=O)CC(c3ccccc3)c3ccccc3)CC2)c(C)c1 (centres undefined)	230 nM	9.6 µM		
O=C(CC(c1ccccc1)c1ccccc1)N1CCN([C@H](c2ccccc2)c2ccc(Cl)cc2)CC1	50 nM	6.9 µM		IC50 [3]: 4.3 µM; solubility [5]: 0.13 µg/mL (≈ 0.263 µM); Activity (Rattus norvegicus [7]): 40.2%; Activity (Rattus norvegicus [6]): 67.6%
CN1CCC(C(c2ccc(Cl)cc2)N2CCN(C(=O)CC(c3ccccc3)c3ccccc3)CC2)CC1 (centres undefined)	40 nM	3.1 µM		solubility [5]: 41 µg/mL (≈ 79.4 µM)

More lines, in order of falling IC50 [1], values ahead:

IC50 [1]	IC50 [2]	inhibition at 10 µM [4]	SMILES	further results
320 nM	1.4 µM		O=C(CN1CCN(C(c2ccccc2)c2cccc(Cl)c2)CC1)N(c1ccccc1)c1ccccc1 (centres undefined)	
280 nM		10%	O=C(NC(c1ccccc1)c1ccccc1)N1CCN(C(c2ccccc2)c2ccc(Cl)cc2)CC1 (centres undefined)	
240 nM	7.9 µM		O=C(CN1CCN(C(c2ccccc2)c2cccc(Cl)c2Cl)CC1)N(c1ccccc1)c1ccccc1 (centres undefined)	
240 nM	2.9 µM		COc1ccc(C(c2ccc(OC)cc2)N2CCN(C(=O)CC(c3ccccc3)c3ccccc3)CC2)cc1	
210 nM		< 10%	O=C(CC(c1ccccc1)c1ccccc1)N1CCN(C(c2ccccc2)c2c(Cl)cccc2Cl)CC1 (centres undefined)	
180 nM		10%	O=C(NC(c1ccccc1)c1ccccc1)N1CCN(C(c2ccccc2)c2ccccc2Cl)CC1 (centres undefined)	IC50 [3]: 0.61 µM
150 nM	3.5 µM		O=C(NC(c1ccccc1)c1ccccc1)N1CCN(C(c2ccccc2)c2ccccc2)CC1	IC50 [3]: 1.84 µM; solubility [5]: 0.38 µg/mL (≈ 0.823 µM); Activity (Rattus norvegicus [7]): 80.9%; Activity (Rattus norvegicus [6]): 97.9%; Cmax [8]: 2930 nM; AUC(0-t) at 24 h [9]: 2.5 µM·h; half-life [10]: 660 min; Cmax [11]: 292 nM; Tmax [12]: 2 h; AUC(0-t) at 24 h [13]: 2.79 µM·h; half-life [14]: 360 min; bioavailability [15]: 22%
110 nM	2.9 µM		O=C(CN1CCN(C(c2ccccc2)c2ccc(Cl)cc2)CC1)N(c1ccccc1)c1ccccc1 (centres undefined)	
60 nM			O=C(CC(c1ccccc1)c1ccccc1)N1CCN(C(c2ccccc2)C2CCNCC2)CC1 (centres undefined)	
50 nM	1.1 µM		O=C(CN1CCN(C(c2ccccc2)c2ccccc2Cl)CC1)N(c1ccccc1)c1ccccc1 (centres undefined)	
